Results pooled from the literature.
Each line is one published result; the experiments were not run side by side.
Target: Dual specificity tyrosine-phosphorylation-regulated kinase 2 (DYRK2, Homo sapiens, UniProt Q92630)
Method: competition with immobilised ligand
One construct used (Q92630 1-601): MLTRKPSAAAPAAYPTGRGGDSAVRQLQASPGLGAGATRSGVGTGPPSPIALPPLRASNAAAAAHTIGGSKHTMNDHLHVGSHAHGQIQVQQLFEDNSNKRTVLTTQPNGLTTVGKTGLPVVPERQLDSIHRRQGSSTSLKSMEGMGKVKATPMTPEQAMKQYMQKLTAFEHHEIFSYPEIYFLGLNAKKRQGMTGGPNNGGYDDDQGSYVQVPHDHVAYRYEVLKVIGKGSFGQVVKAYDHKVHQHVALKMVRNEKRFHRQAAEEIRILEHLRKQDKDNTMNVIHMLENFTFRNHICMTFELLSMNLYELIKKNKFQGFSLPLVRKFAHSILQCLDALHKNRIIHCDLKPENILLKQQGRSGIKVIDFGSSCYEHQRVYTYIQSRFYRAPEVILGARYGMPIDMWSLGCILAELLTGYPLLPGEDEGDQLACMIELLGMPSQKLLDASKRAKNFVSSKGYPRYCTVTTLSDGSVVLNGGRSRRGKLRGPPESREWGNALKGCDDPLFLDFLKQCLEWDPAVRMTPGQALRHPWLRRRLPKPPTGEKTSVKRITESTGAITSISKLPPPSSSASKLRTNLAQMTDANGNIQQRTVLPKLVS

O=C(c1ccc(Nc2ncc(Cl)c(-c3ccc(Cl)s3)n2)cc1)N1CCC(N2CCCC2)CC1
remaining binding (binding; 1 µM): 3.8%

CN(C(=O)c1ccccc1)c1cc(N(C)c2ccc3c(c2)CCc2ccc(C(=O)NCCN4CCOCC4)cc2C3=O)ccc1F
remaining binding (cell-free assay; 1 µM): 82%

CN(CCCC(F)(F)F)c1nccc(-c2cnn3ncccc23)n1
remaining binding (binding; 1 µM): 77%

C[C@@H](c1ccc(-n2cnc3c(N)ncnc32)cc1)N1CCc2nn(C)c(Cc3ccccc3)c2C1=O
remaining binding (binding; 0.1 µM): 79%

CS(=O)(=O)N1CCCC(NC(=O)[C@H](CCC2CCCCC2)NC(=O)c2ccc(CNc3ncnc4c3nnn4-c3ccccc3)cc2)C1 (stereo partly shown)
remaining binding (cell-free assay; 0.1 µM): 100%

O=C(NCCCN1CCOCC1)c1ccc(Nc2nccc(-c3cc4ccccc4s3)n2)cc1
remaining binding (binding; 1 µM): 16%

COc1cnc(Nc2cccc(S(N)(=O)=O)c2)nc1N1CCN(c2ccccc2)CC1
remaining binding (binding; 1 µM): 70%

COc1cc(-c2cn(C3CCc4ccccc4N(CC(F)(F)F)C3=O)nn2)ccc1-n1ccc(C)n1 (stereo not shown)
remaining binding (cell-free assay; 1 µM): 94%

FC(F)(F)Oc1cccc(-c2cnc3ccc(-c4ccncc4)nn23)c1
remaining binding (cell-free assay; 5 µM): 5%

O=C(NCCCN1CCOCC1)c1ccc(Nc2ncc(Cl)c(-c3ccc(Cl)s3)n2)cc1
remaining binding (binding; 1 µM): 2.9%

CNC(=O)[C@@H]1CC[C@@H](n2c(-c3ccc4cnccc4c3)nc3ccc(C(=O)NCc4cccc(C(N)=O)c4)cc32)C1
remaining binding (binding; 1 µM): 86%

O=C(Nc1ccc(Oc2ccc(F)cc2)cc1)N1CCc2ncccc2[C@H]1c1ccc(F)cc1
remaining binding (cell-free assay; 1 µM): 84%

O=C(Nc1c[nH]nc1C(=O)NC1CCNCC1)c1cc(F)cc(F)c1
remaining binding (binding; 1 µM): 4.8%
